We go through 15 compounds from ChEMBL document CHEMBL1158335, “Synthesis and evaluation of some new benzimidazole derivatives as potential antimicrobial agents” (2009).

Converted amounts (≈) assume the structure as drawn. The source made the active and inactive calls. The rule behind the calls is not given here.

One test deals with Aspergillus flavus. The test is described as follows: Antifungal activity against Aspergillus flavus AIIMS isolate at 30 ug/ml by cup-plate agar diffusion method. In kind it is functional. To be noted: for zone of inhibition at 30 µg/mL: read-out: DIZ. An outline of the steps:
(§1)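 Cup-plate agar diffusion assay against the fungal strains, with amphotericin B as the reference standard.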
A general note: Agar diffusion results depend on both activity and mobility in agar.

Test [1] deals with Escherichia coli. The test is described as follows: Antibacterial activity against Escherichia coli ATCC 25922 at 200 ug/ml after 24 hrs. It counts as functional, organism-based. An outline of the steps:
(§2)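 Organisms grown overnight at 37 °C in buffered glucose broth. A loopful (5 mm diameter) was added to buffered glucose broth containing the test compound and incubated at 37 °C for 24 h. Growth was scored against the untreated control as total inhibition, poor, medium or confluent growth.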

The test system of a further test is Candida albicans. As to the kind of experiment: Antifungal activity against Candida albicans MTCC 1637 at 30 ug/ml by cup-plate agar diffusion method. In kind it is functional. As to conditions: for zone of inhibition at 30 µg/mL: read-out: DIZ. An outline of the steps:
as §1

The test system of test [2] is Bacillus subtilis. The test is described as follows: Antibacterial activity against Bacillus subtilis MTCC 121 after 24 hrs. In kind it is functional. To be noted: MTCC 121, 24 h.
Test [3] deals with Escherichia coli. As to the kind of experiment: Antibacterial activity against Escherichia coli ATCC 25922 after 24 hrs. In kind it is functional. As to conditions: ATCC 25922, 24 h.
In test [4] the test system is Bacillus subtilis. As to the kind of experiment: Antibacterial activity against Bacillus subtilis MTCC 121 at 200 ug/ml after 24 hrs. It counts as functional, organism-based. An outline of the steps:
as §2

Test [5] relates to Bacillus subtilis. The test is described as follows: Antibacterial activity against Bacillus subtilis MTCC 121 at 1 ug/ml after 24 hrs. In kind it is functional, organism-based. An outline of the steps: as §2
Test [6] relates to Bacillus subtilis. As to the kind of experiment: Antibacterial activity against Bacillus subtilis MTCC 121 at 500 ug/ml after 24 hrs. In kind it is functional, organism-based. An outline of the steps: as §2
For test [7], the system named is Escherichia coli. The test is described as follows: Antibacterial activity against Escherichia coli ATCC 25922 at 100 ug/ml after 24 hrs. It counts as functional, organism-based. An outline of the steps: as §2
Test [8] concerns Escherichia coli. As to the kind of experiment: Antibacterial activity against Escherichia coli ATCC 25922 at 1 ug/ml after 24 hrs. In kind it is functional, organism-based. An outline of the steps: as §2
In the next test the test system is Aspergillus niger. As to the kind of experiment: Antifungal activity against Aspergillus niger AIIMS isolate at 30 ug/ml by cup-plate agar diffusion method. It counts as functional. As to conditions: for zone of inhibition at 30 µg/mL: read-out: DIZ. An outline of the steps:
as §1

Test [9] has as its system Escherichia coli. As to the kind of experiment: Antibacterial activity against Escherichia coli ATCC 25922 at 500 ug/ml after 24 hrs. It counts as functional, organism-based. An outline of the steps:
as §2

Test [10] relates to Bacillus subtilis. As to the kind of experiment: Antibacterial activity against Bacillus subtilis MTCC 121 at 100 ug/ml after 24 hrs. In kind it is functional, organism-based. An outline of the steps: as §2
Test [11] deals with Bacillus subtilis. As to the kind of experiment: Antibacterial activity against Bacillus subtilis MTCC 121 at 10 ug/ml after 24 hrs. It counts as functional, organism-based. An outline of the steps:
as §2

In test [12] the test system is Escherichia coli. As to the kind of experiment: Antibacterial activity against Escherichia coli ATCC 25922 at 10 ug/ml after 24 hrs. It counts as functional, organism-based. An outline of the steps:
as §2

By MIC is commonly meant the lowest concentration that inhibits growth of the organism. A low value points to a more susceptible organism. For `Cc1ccccc1C1C(Cl)C(=O)N1c1nnc(Cn2c(C)nc3ccccc32)s1` (stereo not drawn), the zone of inhibition at 30 µg/mL with Aspergillus flavus is less than 10 mm; in the test with Candida albicans, 10 mm; in the test with Aspergillus niger it was 16 mm. Further, the inhibition result with Escherichia coli [1], with Bacillus subtilis [4], in the test with Bacillus subtilis [6], with Escherichia coli [7], in the test on Escherichia coli [9] and in the test on Bacillus subtilis [10] was “Active” each time. For the same compound, the MIC in the test with Bacillus subtilis [2] and in the test with Escherichia coli [3] was 100 µg/mL (≈ 236 µM) throughout. For the same compound, the inhibition entry in the test with Bacillus subtilis [5] and in the test with Escherichia coli [8] was “inactive” each time.

Consider `Cc1ccc(C2C(Cl)C(=O)N2c2nnc(Cn3c(C)nc4ccccc43)s2)cc1` (stereo not drawn), for which the zone of inhibition at 30 µg/mL in the test on Aspergillus flavus was 16 mm; with Candida albicans it was less than 10 mm; with Aspergillus niger, 10 mm. In addition, the inhibition entry with Bacillus subtilis [11], in the test on Bacillus subtilis [5] and with Escherichia coli [8] was “inactive” in each case. In addition, the minimal inhibitory concentration (MIC) in the test on Bacillus subtilis [2] and with Escherichia coli [3] was 500 µg/mL (≈ 1180 µM) each time. Further, the inhibition result with Bacillus subtilis [6] and in the test on Escherichia coli [9] was “Active” each time.

On to `Cc1nc2ccccc2n1Cc1nnc(N2C(=O)C(Cl)C2c2ccccc2)s1` (stereo not drawn), for which the inhibition result with Escherichia coli [12], in the test on Bacillus subtilis [11], with Bacillus subtilis [5] and with Escherichia coli [8] was “inactive” each time. The zone of inhibition at 30 µg/mL came to 16 mm in the test with Aspergillus flavus, 16 mm in the test with Candida albicans and 10 mm in the test on Aspergillus niger. Moreover, the MIC stood at 200 µg/mL (≈ 488 µM) against Bacillus subtilis [2] and 500 µg/mL (≈ 1220 µM) in the test with Escherichia coli [3]. Further, the inhibition entry with Bacillus subtilis [4], in the test with Bacillus subtilis [6] and in the test with Escherichia coli [9] was “Active” each time.

For `Cc1nc2ccccc2n1Cc1nnc(/N=C/c2ccccc2O)s1`, the inhibition result in the test on Escherichia coli [12], in the test with Bacillus subtilis [5] and with Escherichia coli [8] was “inactive” each time. The “diameter of the inhibition zone (DIZ)” value in the test with Aspergillus flavus, in the test on Candida albicans and with Aspergillus niger was “inactive” each time. For the same compound, the inhibition result in the test on Escherichia coli [1], with Bacillus subtilis [4], in the test with Bacillus subtilis [6], in the test on Escherichia coli [9] and in the test on Bacillus subtilis [10] was “Active” throughout. Besides, the results for the MIC against Bacillus subtilis [2] and in the test on Escherichia coli [3] were 100 µg/mL (≈ 286 µM) and 200 µg/mL (≈ 572 µM), respectively.

As for `Cc1nc2ccccc2n1Cc1nnc(N2C(=O)C(Cl)C2c2ccc(N)cc2)s1` (stereo not drawn), the zone of inhibition at 30 µg/mL with Aspergillus flavus is 10 mm; with Candida albicans, 16 mm; with Aspergillus niger it was 10 mm. In addition, the inhibition entry with Escherichia coli [1], in the test with Bacillus subtilis [4], with Bacillus subtilis [6], with Escherichia coli [9] and in the test with Bacillus subtilis [10] was “Active” each time. Moreover, the figures for the MIC with Bacillus subtilis [2] and against Escherichia coli [3] were 100 µg/mL (≈ 235 µM) and 200 µg/mL (≈ 471 µM), respectively. Also, in the test on Escherichia coli [8], the inhibition result was “inactive”.

For `Cc1nc2ccccc2n1Cc1nnc(/N=C/c2ccc(N)cc2)s1`, the figures for the zone of inhibition at 30 µg/mL with Aspergillus flavus, with Candida albicans and in the test with Aspergillus niger were 10 mm, 16 mm and 22 mm, respectively. The inhibition result in the test with Escherichia coli [1], in the test on Bacillus subtilis [4], in the test on Bacillus subtilis [6], in the test on Escherichia coli [9] and in the test on Bacillus subtilis [10] was “Active” in each case. Further, the values for the MIC against Bacillus subtilis [2] and against Escherichia coli [3] were 100 µg/mL (≈ 287 µM) and 200 µg/mL (≈ 574 µM), respectively. In addition, the inhibition entry with Bacillus subtilis [5] and with Escherichia coli [8] was “inactive” each time.

On to `C[C@@H]1[C@H](O)[C@@H](C)/C=C/C=C/C=C/C=C/C=C/C=C/C=C/[C@H](O[C@@H]2O[C@H](C)[C@@H](O)[C@H](N)[C@@H]2O)C[C@@H]2O[C@](O)(C[C@@H](O)C[C@@H](O)[C@H](O)CC[C@@H](O)C[C@@H](O)CC(=O)O[C@H]1C)C[C@H](O)[C@H]2C(=O)O` [AMPHOTERICIN B], for which the zone of inhibition at 30 µg/mL in the test with Aspergillus flavus, in the test on Candida albicans and with Aspergillus niger was 22 mm in each case.

`COc1ccc(/C=N/c2nnc(Cn3c(C)nc4ccccc43)s2)cc1`: the inhibition result with Escherichia coli [12], in the test on Bacillus subtilis [5] and in the test on Escherichia coli [8] was “inactive” each time. Besides, the zone of inhibition at 30 µg/mL came out at 16 mm with Aspergillus flavus, 10 mm in the test with Candida albicans and 16 mm with Aspergillus niger. The inhibition result with Escherichia coli [1], in the test with Bacillus subtilis [4], with Bacillus subtilis [6], with Escherichia coli [9] and in the test on Bacillus subtilis [10] was “Active” in each case. In addition, the MIC against Bacillus subtilis [2] turned out to be 100 µg/mL (≈ 275 µM); in the test on Escherichia coli [3] it was 200 µg/mL (≈ 550 µM).

Regarding `Cc1nc2ccccc2n1Cc1nnc(N2C(=O)C(Cl)C2c2cccc(O)c2)s1` (stereo not drawn), the “diameter of the inhibition zone (DIZ)” value in the test on Aspergillus flavus, with Candida albicans and in the test on Aspergillus niger was “inactive” throughout. Besides, the MIC in the test on Bacillus subtilis [2] was determined as 200 µg/mL (≈ 470 µM); in the test on Escherichia coli [3], 500 µg/mL (≈ 1170 µM). Besides, the inhibition entry with Bacillus subtilis [4], in the test with Bacillus subtilis [6] and in the test on Escherichia coli [9] was “Active” each time. Moreover, the inhibition entry in the test on Bacillus subtilis [5] and in the test with Escherichia coli [8] was “inactive” throughout.

With `Cc1nc2ccccc2n1Cc1nnc(/N=C/c2ccc(Br)cc2)s1`, the inhibition entry with Escherichia coli [12], with Bacillus subtilis [11], with Bacillus subtilis [5] and in the test with Escherichia coli [8] was “inactive” in each case. In addition, the “diameter of the inhibition zone (DIZ)” value in the test with Aspergillus flavus, in the test on Candida albicans and with Aspergillus niger was “inactive” throughout. Also, the MIC in the test on Bacillus subtilis [2] and against Escherichia coli [3] was 500 µg/mL (≈ 1210 µM) throughout. Also, the inhibition result in the test on Bacillus subtilis [6] and with Escherichia coli [9] was “Active” in each case.

`Cc1nc2ccccc2n1Cc1nnc(N2C(=O)C(Cl)C2c2ccccc2O)s1` (stereo not drawn): the zone of inhibition at 30 µg/mL in the test on Aspergillus flavus is 10 mm; with Candida albicans, 10 mm; in the test with Aspergillus niger, 16 mm. Also, the inhibition entry in the test on Escherichia coli [1], with Bacillus subtilis [4], in the test on Bacillus subtilis [6], in the test on Escherichia coli [9] and with Bacillus subtilis [10] was “Active” throughout. For the same compound, the results for the MIC against Bacillus subtilis [2] and in the test with Escherichia coli [3] were 100 µg/mL (≈ 235 µM) and 200 µg/mL (≈ 470 µM), respectively. Moreover, the inhibition result in the test on Escherichia coli [8] was “inactive”.

With `Cc1nc2ccccc2n1Cc1nnc(/N=C/c2ccc(O)cc2)s1`, the zone of inhibition at 30 µg/mL in the test on Aspergillus flavus, in the test with Candida albicans and with Aspergillus niger was 16 mm in each case. The inhibition entry in the test with Escherichia coli [1], with Bacillus subtilis [4], with Bacillus subtilis [6] and in the test on Escherichia coli [9] was “Active” throughout. Further, the MIC in the test with Bacillus subtilis [2] and with Escherichia coli [3] was 200 µg/mL (≈ 572 µM) each time. The inhibition entry in the test with Bacillus subtilis [5] and in the test on Escherichia coli [8] was “inactive” each time.

Take `COc1ccc(C2C(Cl)C(=O)N2c2nnc(Cn3c(C)nc4ccccc43)s2)cc1` (stereo not drawn): the zone of inhibition at 30 µg/mL in the test on Aspergillus flavus was less than 10 mm; in the test on Candida albicans it was 10 mm; with Aspergillus niger, less than 10 mm. Besides, the inhibition entry in the test with Escherichia coli [1], with Bacillus subtilis [4], in the test with Bacillus subtilis [6] and with Escherichia coli [9] was “Active” each time. For the same compound, the MIC against Bacillus subtilis [2] and in the test on Escherichia coli [3] was 200 µg/mL (≈ 455 µM) each time. The inhibition result in the test with Bacillus subtilis [5] and in the test on Escherichia coli [8] was “inactive” in each case.

In the case of `Cc1nc2ccccc2n1Cc1nnc(N2C(=O)C(Cl)C2c2ccc(O)cc2)s1` (stereo not drawn), the inhibition result in the test with Escherichia coli [12] and with Escherichia coli [8] was “inactive” in each case. In addition, the zone of inhibition at 30 µg/mL in the test with Aspergillus flavus, in the test with Candida albicans and with Aspergillus niger was 16 mm in each case. The MIC against Bacillus subtilis [2] amounted to 200 µg/mL (≈ 470 µM); with Escherichia coli [3], 500 µg/mL (≈ 1170 µM). In addition, the inhibition result with Bacillus subtilis [4], in the test with Bacillus subtilis [6] and in the test on Escherichia coli [9] was “Active” each time.

With `Cc1nc2ccccc2n1Cc1nnc(/N=C/c2ccccc2)s1`, the zone of inhibition at 30 µg/mL with Aspergillus flavus is 22 mm; in the test with Candida albicans, 16 mm; in the test with Aspergillus niger it was 22 mm. The inhibition result in the test on Escherichia coli [1], with Bacillus subtilis [4], in the test on Bacillus subtilis [6], in the test with Escherichia coli [9] and in the test on Bacillus subtilis [10] was “Active” in each case. For the same compound, the MIC against Bacillus subtilis [2] worked out at 100 µg/mL (≈ 300 µM); against Escherichia coli [3] it was 200 µg/mL (≈ 600 µM). Further, the inhibition entry in the test with Bacillus subtilis [5] and in the test with Escherichia coli [8] was “inactive” each time.
